Data taken from ChEMBL document CHEMBL2062515, “Synthesis and evaluation of novel radioligands for positron emission tomography imaging of metabotropic glutamate receptor subtype 1 (mGluR1) in rodent brain” (J Med Chem, 2012).

Columns and labels:
Type in all cases: ADME, organism-based
[1] = system: Mus musculus; assay: Biodistribution in mouse testis at 4.8 MBq/140 uL, iv after 1 min by gamma counting; details: in vivo
How it was run: (§1)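 [¹¹C]radioligand in saline (4.8 MBq/140 μL, 40 pmol) injected via tail vein; four mice per time point killed by cervical dislocation at 1, 5, 15, 30, 60 min. Tissues (small intestine including contents) removed, counted in autogamma counter, decay-corrected, expressed as % injected dose per gram wet tissue; mean SE, n = 4.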

[2] = system: Spleen; assay: Biodistribution in mouse spleen at 4.8 MBq/140 uL, iv after 5 mins by gamma counting; details: in vivo; how it was run: as §1
[3] = system: Kidney; assay: Biodistribution in mouse kidney at 4.8 MBq/140 uL, iv after 15 mins by gamma counting; details: in vivo, 0.25 h
How it was run: (§2)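 Mice received the radioligand in saline by tail vein (4.8 MBq/140 μL, 40 pmol). Four mice per time point were killed by cervical dislocation at 1, 5, 15, 30 and 60 min. Tissues were removed quickly and counted in an autogamma counter. Data are decay-corrected % injected dose per gram of wet tissue, mean ± SE, n = 4.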

[4] = system: Mus musculus; assay: Biodistribution in mouse small intestine at 4.8 MBq/140 uL, iv after 1 min by gamma counting; details: in vivo; how it was run: as §1
[5] = system: Spleen; assay: Biodistribution in mouse spleen at 4.8 MBq/140 uL, iv after 30 mins by gamma counting; details: in vivo, 0.5 h; how it was run: as §1
[6] = system: Blood; assay: Biodistribution in mouse blood at 4.8 MBq/140 uL, iv after 30 mins by gamma counting; details: in vivo, 0.5 h; how it was run: as §2
[7] = system: Striatum; assay: Drug uptake in Sprague-Dawley rat striatum at 17 MBq administered as bolus infusion by PET analysis in presence of JNJ16259685; details: in vivo, iv
[8] = system: Lung; assay: Biodistribution in mouse lung at 4.8 MBq/140 uL, iv after 1 min by gamma counting; details: in vivo; how it was run: as §2
[9] = system: Kidney; assay: Biodistribution in mouse kidney at 4.8 MBq/140 uL, iv after 30 mins by gamma counting; details: in vivo, 0.5 h; how it was run: as §2
[10] = system: Kidney; assay: Biodistribution in mouse kidney at 4.8 MBq/140 uL, iv after 5 mins by gamma counting; details: in vivo; how it was run: as §2
[11] = system: Cerebellum; assay: Drug uptake in Sprague-Dawley rat cerebellum at 16 MBq administered as bolus infusion after 45 mins post injection by PET analysis; details: in vivo, iv, 0.75 h
[12] = system: Mus musculus; assay: Biodistribution in mouse small intestine at 4.8 MBq/140 uL, iv after 30 mins by gamma counting; details: in vivo, 0.5 h; how it was run: as §1
[13] = system: Muscle tissue; assay: Biodistribution in mouse muscle at 4.8 MBq/140 uL, iv after 30 mins by gamma counting; details: in vivo, 0.5 h; how it was run: as §2
[14] = system: Liver; assay: Biodistribution in mouse liver at 4.8 MBq/140 uL, iv after 15 mins by gamma counting; details: in vivo, 0.25 h; how it was run: as §2
[15] = system: Brain; assay: Biodistribution in mouse brain at 4.8 MBq/140 uL, iv after 30 mins by gamma counting; details: in vivo, 0.5 h; how it was run: as §2
[16] = system: Thalamus; assay: Drug uptake in Sprague-Dawley rat thalamus at 17 MBq administered as bolus infusion by PET analysis in presence of N-[4-[6-(isopropylamino)pyrimidin-4-yl]-1,3-thiazol-2-yl]-4-methoxy-N-methylbenzamide; details: in vivo, iv
[17] = system: Mus musculus; assay: Biodistribution in mouse testis at 4.8 MBq/140 uL, iv after 5 mins by gamma counting; details: in vivo; how it was run: as §1
[18] = system: Brain; assay: Biodistribution in mouse brain at 4.8 MBq/140 uL, iv after 5 mins by gamma counting; details: in vivo; how it was run: as §2
[19] = system: Mus musculus; assay: Biodistribution in mouse testis at 4.8 MBq/140 uL, iv after 60 mins by gamma counting; details: in vivo, 1 h; how it was run: as §1
[20] = system: Striatum; assay: Drug uptake in Sprague-Dawley rat striatum at 16 MBq administered as bolus infusion after 45 mins by PET analysis; details: in vivo, iv, 0.75 h
[21] = system: Mus musculus; assay: Biodistribution in mouse small intestine at 4.8 MBq/140 uL, iv after 15 mins by gamma counting; details: in vivo, 0.25 h; how it was run: as §1
[22] = system: Lung; assay: Biodistribution in mouse lung at 4.8 MBq/140 uL, iv after 60 mins by gamma counting; details: in vivo, 1 h; how it was run: as §2
[23] = system: Muscle tissue; assay: Biodistribution in mouse muscle at 4.8 MBq/140 uL, iv after 60 mins by gamma counting; details: in vivo, 1 h; how it was run: as §1
[24] = system: Heart; assay: Biodistribution in mouse heart at 4.8 MBq/140 uL, iv after 5 mins by gamma counting; details: in vivo; how it was run: as §2
[25] = system: Thalamus; assay: Drug uptake in wild type mouse thalamus at 17 MBq, iv up to 60 mins by PET analysis; details: in vivo, 1 h
[26] = system: Lung; assay: Biodistribution in mouse lung at 4.8 MBq/140 uL, iv after 5 mins by gamma counting; details: in vivo; how it was run: as §2

`CC(C)Nc1cc(-c2csc(N(C)C(=O)c3ccc(O[11CH3])cc3)n2)ncn1` gave a Drug uptake [1] of 0.72 % ID/g, a Drug uptake [2] of 1.96 % ID/g and a Drug uptake [3] of 3.78 % ID/g. It also gave a Drug uptake [4] of 3.65 % ID/g, a Drug uptake [5] of 2.14 % ID/g and a Drug uptake [6] of 0.67 % ID/g. The Drug uptake [7] was “Not Active”, the Drug uptake [8] was 5.17 % ID/g and the Drug uptake [9] was 3.32 % ID/g. The Drug uptake [10] was 5.64 % ID/g, the Drug uptake [11] was “Active” and the Drug uptake [12] was 4.07 % ID/g. For the same compound, the Drug uptake [13] was 0.64 % ID/g, the Drug uptake [14] was 5.57 % ID/g and the Drug uptake [15] was 2.38 % ID/g. The Drug uptake [16] was “Not Active”, the Drug uptake [17] was 0.83 % ID/g and the Drug uptake [18] was 3.21 % ID/g. For the same compound, the Drug uptake [19] was 0.33 % ID/g, the Drug uptake [20] was “Active” and the Drug uptake [21] was 4.98 % ID/g. The Drug uptake [22] was 1.57 % ID/g, the Drug uptake [23] was 0.52 % ID/g and the Drug uptake [24] was 2.09 % ID/g. The Drug uptake [25] was “Active” and the Drug uptake [26] was 2.9 % ID/g.
